# ChEMBL document CHEMBL1212705, “Gene expression signatures and small-molecule compounds link a protein kinase to Plasmodium falciparum motility” (Nat Chem Biol, 2008)
# Activity calls are given as the source filed them. The calls are words filed in the database; no cut-off is given here.
# Experiments:
# Plasmodium falciparum [1] = assay: Binding affinity to Plasmodium falciparum PF11_0191 at 2.5 mM by LC/MS/MS analysis
# Outline: (§1)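 P. falciparum parasite lysate was incubated with agarose-immobilized inhibitor and washed extensively. Retained proteins were eluted with urea, resolved by SDS-PAGE and identified by LC/MS/MS. In a competition arm, free inhibitor (2.5 mM) was added to the lysate before incubation with the beads under identical conditions.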
# Plasmodium falciparum [2] = assay: Binding affinity to Plasmodium falciparum PFI0180w at 2.5 mM by LC/MS/MS analysis; outline: as §1
# Plasmodium falciparum [3] = assay: Binding affinity to Plasmodium falciparum PF13_0238 at 2.5 mM by LC/MS/MS analysis; outline: as §1
# [4] = Inhibition of GST-fused Plasmodium falciparum recombinant CDPK1 expressed in Escherichia coli Rosetta 2 assessed as inhibition of [gamma-33P]ATP incorporation into substrate peptide by scintillation counting
# Plasmodium falciparum [5] = assay: Antiplasmodial activity against Plasmodium falciparum 3D7 after 72 hrs by SYBR green assay; type: functional, organism-based; details: 3D7, 72 h
# Plasmodium falciparum [6] = assay: Upregulation of DNA replication gene expression in Plasmodium falciparum at 460 nM after 48 hrs by microarray analysis; type: functional, organism-based
# Outline: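 P. falciparum 3D7 was grown in human O+ erythrocytes. Heterogeneous, unsynchronized parasites were incubated with 460 nM compound for 24 or 48 h, then compared with untreated parasites on a full-genome microarray. Transcript changes were called by a statistical test.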
# Toxoplasma gondii [7] = assay: Antimicrobial activity against Toxoplasma gondii […] infected in african green monkey BSC1 cells assessed as parasite invasion at 25 uM after 48 hrs by microscopy relative to control; type: functional, BSC-1
# Toxoplasma gondii [8] = assay: Antimicrobial activity against Toxoplasma gondii […] infected in african green monkey BSC1 cells assessed as parasite invasion at 3.1 uM after 48 hrs by microscopy relative to control; type: functional, BSC-1
# Plasmodium falciparum [9] = assay: Antiplasmodial activity against multidrug-resistant Plasmodium falciparum FCB after 72 hrs by SYBR green assay; type: functional, organism-based
# Outline: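 Parasites grown in human O+ erythrocytes in RPMI with human serum and albumax. For the assay, serially diluted compounds were added to screening medium (RPMI, 4.16 mg/ml albumax) at 2.5% hematocrit and 0.3% parasitemia, then incubated 72 h in 93% N2/4% CO2/3% O2. DMSO served as baseline and uninfected erythrocytes as background. SYBR Green fluorescence was read at 520 nm to give EC50.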
# [10] = Cytotoxicity against CHO cells after 72 hrs by Cell Titer Glo assay; type: cell-based, Cricetulus griseus; details: chinese hamster, read-out: ED50
# Outline: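 Cells were seeded at 250 per well in DMEM with 5% FBS in 1,536-well plates, and compound was added the next day. Culture ran 72 h, matching the parasite proliferation assay. Viability was read by Cell Titer Glo luminescence, and EC50 was derived.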
# [11] = Cytotoxicity against human Hep2 cells after 72 hrs by Cell Titer Glo assay; type: cell-based, HEp-2; details: read-out: ED50
# Outline: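 Cells seeded at 250 per well in DMEM with 5% fetal bovine serum. Compound added the next day, followed by 72 h culture to match the parasite proliferation assay. Viability read by Cell Titer Glo luminescence.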
# Plasmodium yoelii = assay: Antiplasmodial activity blood stage Plasmodium yoelii infected in BALB/c mice (Mus musculus) assessed as delay in onset of parasitaemia at 10 mg/kg, perorally BID for 6 days measured after 6 days post infection by Peter's test; type: functional, organism-based; set-up: dose 10 mg/kg
# Plasmodium falciparum [12] = assay: Binding affinity to Plasmodium falciparum PF10_0153 at 2.5 mM by LC/MS/MS analysis; outline: as §1
# Plasmodium falciparum [13] = assay: Binding affinity to Plasmodium falciparum PFI0875w at 2.5 mM by LC/MS/MS analysis; outline: as §1
# Plasmodium falciparum [14] = assay: Binding affinity to Plasmodium falciparum PF08_0054 at 2.5 mM by LC/MS/MS analysis; outline: as §1
# Plasmodium falciparum [15] = assay: Binding affinity to Plasmodium falciparum PFL1545c at 2.5 mM by LC/MS/MS analysis; outline: as §1
# Plasmodium falciparum [16] = assay: Binding affinity to Plasmodium falciparum PF11_0351 at 2.5 mM by LC/MS/MS analysis; outline: as §1
# Plasmodium falciparum [17] = assay: Binding affinity to Plasmodium falciparum PF13_0116 at 2.5 mM by LC/MS/MS analysis; outline: as §1
# Plasmodium falciparum [18] = assay: Binding affinity to Plasmodium falciparum MAL7P1.228 at 2.5 mM by LC/MS/MS analysis; outline: as §1
# Plasmodium falciparum [19] = assay: Binding affinity to Plasmodium falciparum PF11_0037 at 2.5 mM by LC/MS/MS analysis; outline: as §1
# Plasmodium falciparum [20] = assay: Binding affinity to Plasmodium falciparum PF14_0186 at 2.5 mM by LC/MS/MS analysis; outline: as §1
# Plasmodium falciparum [21] = assay: Binding affinity to Plasmodium falciparum PFF0160c at 2.5 mM by LC/MS/MS analysis; outline: as §1
# Plasmodium falciparum [22] = assay: Binding affinity to Plasmodium falciparum PF14_0439 at 2.5 mM by LC/MS/MS analysis; outline: as §1
# Toxoplasma gondii [23] = assay: Antimicrobial activity against Toxoplasma gondii […] infected in african green monkey BSC1 cells assessed as parasite invasion at 50 uM after 90 mins by microscopy relative to control
# Plasmodium falciparum [24] = assay: Antimicrobial activity against Plasmodium falciparum schizonts infected in human erythrocytes assessed as minimal effect on parasite cell cycle at 450 nM treated 24 hrs after release of ring stage by microscopy
# Plasmodium falciparum [25] = assay: Antimicrobial activity against Plasmodium falciparum schizonts infected in human erythrocytes assessed as minimal effect on parasite cell cycle at 450 nM treated 36 hrs after release of ring stage by microscopy
structure (smiles),measurement,setting,value
N[C@H]1CC[C@H](Nc2nc(Nc3ccc(C(=O)N4CCCCC4)cc3)c3ncn(-c4cccc(F)c4)c3n2)CC1 [PURFALCAMINE],Activity,Plasmodium falciparum [1],inactive
same,Activity,Plasmodium falciparum [2],inactive
same,Activity,Plasmodium falciparum [3],inactive
same,IC50,[4],17 nM
same,EC50,Plasmodium falciparum [5],230 nM
same,Activity,Plasmodium falciparum [6],Active
same,Activity,Toxoplasma gondii [7],<=20%
same,Activity,Toxoplasma gondii [8],60%
same,EC50,Plasmodium falciparum [9],169 nM
same,CC50 at 72 h,[10],12300 nM
same,CC50 at 72 h,[11],7240 nM
same,Activity,Plasmodium yoelii,Active
same,Activity,Plasmodium falciparum [12],inactive
same,Activity,Plasmodium falciparum [13],inactive
same,Activity,Plasmodium falciparum [14],inactive
same,Activity,Plasmodium falciparum [15],inactive
same,Activity,Plasmodium falciparum [16],inactive
same,Activity,Plasmodium falciparum [17],inactive
same,Activity,Plasmodium falciparum [18],inactive
same,Activity,Plasmodium falciparum [19],inactive
same,Activity,Plasmodium falciparum [20],inactive
same,Activity,Plasmodium falciparum [21],inactive
same,Activity,Plasmodium falciparum [22],inactive
same,Activity,Toxoplasma gondii [23],<=20%
same,Activity,Plasmodium falciparum [24],Active
same,Activity,Plasmodium falciparum [25],Active
